Measurements collected from several papers.
Compare with care: the assays were run in different laboratories.

CCN1CCN(C(=O)c2ccc(-n3nc(-c4cccnc4)c4c3-c3sc(NC(C)=O)nc3CC4)cc2)CC1
logP: 3.16

COc1cc(N2CCC(N3CCN(C)CC3)CC2)ccc1Nc1ncc(Cl)c(Nc2ccccc2P(C)(C)=O)n1
logP: 2.69

CNC(=O)c1ccc(-c2cnn3ccc(C(=O)N(C[C@H]4CCC(=O)O4)c4ccc(OC(F)(F)F)cc4)cc23)cc1
concentration (female C57BL/6 mouse, plasma; oral, 10 mg/kg, 1 h): 31.4 nM

O=C1NC(=O)/C(=C/c2ccc3ncnc(N4CCCCC4)c3n2)S1
logP: 2.33

CCOc1ccc2ccc(=O)oc2c1
hepatocyte CLint (metabolic stability; male beagle dog, hepatocytes; 1 µM): > 46.2 µL/min/10⁶ cells

CN(C(=O)c1ccn2ncc(-c3ccc(C(N)=O)cc3)c2c1)c1ccc(C#N)cn1
concentration (female C57BL/6 mouse, plasma; oral, 10 mg/kg, 4 h): 519 nM

O=C1NC(=O)/C(=C/c2ccc3ncnc(N4CCC(F)(F)CC4)c3n2)S1
logP: 2.51

CN(C)CC#Cc1ccc2[nH]c3c(c2c1)-c1nc(N)ncc1CCC3
concentration (male CD-1 mouse, plasma; intraperitoneal, 30 mg/kg, 1 h, single dose): 697 ng/mL

CCOC(=O)CN(C(=O)c1ccn2ncc(-c3ccc(C(=O)NC)cc3)c2c1)c1ccc(Cl)cc1
concentration (female C57BL/6 mouse, plasma; oral, 10 mg/kg, 4 h): 150 nM

CCN1CCN(Cc2ccc(NC(=O)c3ccc(C)c(NC(=O)c4cncc(-c5cccs5)c4)c3)cc2C(F)(F)F)CC1
half-life (mouse, plasma; intraperitoneal, 20 mg/kg, single dose): 2.52 h

Cc1cc2sc(N)nc2c2cccnc12
concentration (female BALB/c mouse, plasma; intraperitoneal, 30 mg/kg, 24 h, single dose): 32.7 ng/mL

CCOC(=O)c1cc(Cl)cc(NC(=O)c2sc(Cl)cc2S(=O)(=O)N(C)c2ccc(OCC)c(OC)c2)c1
concentration (male C57BL/6 mouse, brain; intraperitoneal, 10 mg/kg, 1 h): 6.45 ng/g

O=c1ccc2ccc(O)cc2o1
scaled CLint (metabolic stability; dog, liver microsomes): 1720 mL/min/kg
